Assay [1] has as its system Human betaherpesvirus 5 (HCMV). The assay is described as follows: Inhibition of viral cytopathic effect in infected human foreskin fibroblast cell in monolayers of HCMV AD-169 by 50%.
The test system of assay [2] is Human alphaherpesvirus 1. Kind of assay: Inhibition of plaque formation in monolayers of HSV-1 KOS Vero cells by 50%. In kind it is functional, organism-based. To be noted: Human alphaherpesvirus 1, Vero. An outline of the steps: (§1)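 Vero cells in DMEM with 5% FBS, seeded 1 day ahead, infected with ~100 PFU/well (KOS, TK+; KOSSB, TK−) for 1 h at 37 °C. Inoculum replaced with drug dilutions in duplicate: first 25, 10, 5, 1 µg/mL (KOS) or 50, 25, 10, 1 µg/mL (KOSSB), then 1:2 series. After 48 h at 37 °C, methanol fixation and Giemsa staining. EC50 from plaque counts versus no-drug controls.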

For another assay, the system named is Human alphaherpesvirus 2. Kind of assay: Inhibition of viral cytopathic effect in infected human foreskin fibroblast cell monolayers of HSV-2 MS […] by 50%. Type of assay: functional, organism-based.
Assay [3] deals with Human alphaherpesvirus 1. Kind of assay: Inhibition of plaque formation in monolayers of HSV-1 E-377 Vero cells by 50%. In kind it is functional, organism-based. To be noted: Human alphaherpesvirus 1, Vero.
For the next assay, the system named is Human alphaherpesvirus 3. Kind of assay: Inhibition of viral cytopathic effect in infected human foreskin fibroblast cell in monolayers of VZV Ellen […] by 50%. Type of assay: functional, organism-based.
Assay [4] has as its system Human alphaherpesvirus 1. Kind of assay: Inhibition of plaque formation in monolayers of HSV-1 KOSSB(TK-) Vero cells by 50%. Type of assay: functional, organism-based. To be noted: Human alphaherpesvirus 1, Vero. An outline of the steps:
as §1

Assay [5] relates to Human alphaherpesvirus 1. Kind of assay: Inhibition of plaque formation in monolayers of HSV-1 KOS (TK+) Vero cells by 50%. Type of assay: functional, organism-based. To be noted: Human alphaherpesvirus 1, Vero. The essentials:
as §1

The subject of assay [6] is Human alphaherpesvirus 1. The assay is described as follows: Inhibition of plaque formation in monolayers of HSV-1 E-377 (TK+) Vero cells by 50%. In kind it is functional, organism-based. To be noted: Human alphaherpesvirus 1, Vero.
Assay [7] deals with Human alphaherpesvirus 1. Kind of assay: Inhibition of plaque formation in monolayers of HSV-1 KOS (TK+)Vero cells by 50%. In kind it is functional, organism-based. To be noted: Human alphaherpesvirus 1, Vero. The essentials: as §1
Assay [8] relates to Human alphaherpesvirus 1. The assay is described as follows: Inhibition of plaque formation in monolayers of HSV-1 E-377(TK+) Vero cells by 50%. Type of assay: functional, organism-based. To be noted: Human alphaherpesvirus 1, Vero.
Assay [9] concerns Human betaherpesvirus 5 (HCMV). The assay is described as follows: Inhibition of viral cytopathic effect in infected human foreskin fibroblast cell in monolayers of HCMV AD-169 by 50%. This is another data set of the same source.

Some results are limits rather than exact numbers.

`N#CNC(CCl)c1cn([C@H]2C[C@H](O)[C@@H](CO)O2)c(=O)[nH]c1=O` (stereo partly drawn): the EC50 in assay [1] is 274 µM; in the assay on Human alphaherpesvirus 1 [2] it was 37.5 µM; in the assay on Human alphaherpesvirus 2 it was 105 µM; with Human alphaherpesvirus 1 [3], 210 µM; in the assay on Human alphaherpesvirus 3 it was 31.5 µM; in the assay with Human alphaherpesvirus 1 [4] it was greater than 150 µM.
In the case of `[N-]=[N+]=NCC(O)c1cn([C@H]2C[C@H](O)[C@@H](CO)O2)c(=O)[nH]c1=O` (stereo partly drawn), the EC50 is greater than 322 µM in assay [1]; greater than 80 µM in the assay on Human alphaherpesvirus 1 [2]; greater than 322 µM with Human alphaherpesvirus 2; greater than 322 µM in the assay on Human alphaherpesvirus 1 [3]; greater than 322 µM in the assay with Human alphaherpesvirus 3; greater than 161 µM with Human alphaherpesvirus 1 [4].
For the molecule `COC(CN=[N+]=[N-])c1cn([C@H]2C[C@H](O)[C@@H](CO)O2)c(=O)[nH]c1=O` (stereo partly drawn), the EC50 was greater than 300 µM in assay [1]; greater than 75 µM in the assay with Human alphaherpesvirus 1 [2]; greater than 300 µM in the assay with Human alphaherpesvirus 2; greater than 300 µM with Human alphaherpesvirus 1 [3]; greater than 300 µM in the assay on Human alphaherpesvirus 3; greater than 150 µM with Human alphaherpesvirus 1 [4].
Turning to `N#CNC(CI)c1cn([C@H]2C[C@H](O)[C@@H](CO)O2)c(=O)[nH]c1=O` (stereo partly drawn), the EC50 was greater than 236 µM in assay [1]; 1.6 µM with Human alphaherpesvirus 1 [5]; 77.8 µM in the assay on Human alphaherpesvirus 2; 9.4 µM in the assay on Human alphaherpesvirus 1 [6]; 14.6 µM with Human alphaherpesvirus 3; 15.3 µM in the assay on Human alphaherpesvirus 1 [4].
As to `N#CNC(CBr)c1cn([C@H]2C[C@H](O)[C@@H](CO)O2)c(=O)[nH]c1=O` (stereo partly drawn), the EC50 was greater than 266 µM in assay [1]; 6.6 µM in the assay on Human alphaherpesvirus 1 [7]; 87.7 µM in the assay on Human alphaherpesvirus 2; 20.7 µM in the assay on Human alphaherpesvirus 3; 42.5 µM in the assay with Human alphaherpesvirus 1 [8]; greater than 133 µM in the assay on Human alphaherpesvirus 1 [4].
On to `N#CNC(CBr)c1cn(C2O[C@H](CO)[C@@H](O)[C@@H]2O)c(=O)[nH]c1=O` (stereo partly drawn), for which the EC50 in assay [1] is greater than 256 µM; with Human alphaherpesvirus 1 [2], 62.5 µM; in the assay with Human alphaherpesvirus 2 it was greater than 256 µM; in the assay on Human alphaherpesvirus 1 [3] it was greater than 256 µM; in the assay on Human alphaherpesvirus 3 it was 32 µM; with Human alphaherpesvirus 1 [4] it was greater than 125 µM.
As to `N#CNC(CI)c1cn(C2O[C@H](CO)[C@@H](O)[C@@H]2O)c(=O)[nH]c1=O` (stereo partly drawn), the concentration giving a half-maximal response (EC50) was greater than 228 µM in assay [1]; 22.8 µM in the assay with Human alphaherpesvirus 1 [2]; greater than 228 µM in the assay on Human alphaherpesvirus 2; greater than 228 µM with Human alphaherpesvirus 1 [3]; 11.4 µM with Human alphaherpesvirus 3; greater than 114 µM in the assay with Human alphaherpesvirus 1 [4].
With `Nc1nc2c(ncn2COCCO)c(=O)[nH]1` [ACYCLOVIR], the EC50 with Human alphaherpesvirus 1 [2] stood at 2.2 µM; in the assay with Human alphaherpesvirus 2, 6.2 µM; in the assay with Human alphaherpesvirus 1 [3] it was 4.4 µM; in the assay with Human alphaherpesvirus 1 [4], 178 µM.
Turning to `O=c1[nH]c(=O)n([C@H]2C[C@H](O)[C@@H](CO)O2)cc1/C=C/Br` [BRIVUDINE], the EC50 in assay [1] was greater than 150 µM; in the assay on Human alphaherpesvirus 1 [2] it was 1.5 µM; in the assay with Human alphaherpesvirus 1 [3], 2.7 µM; with Human alphaherpesvirus 3, 0.003 µM; in the assay on Human alphaherpesvirus 1 [4], greater than 150 µM.
For `CCc1cn([C@H]2C[C@H](O)[C@@H](CO)O2)c(=O)[nH]c1=O` [EDOXUDINE], the EC50 was greater than 390 µM in [9]; 19.5 µM with Human alphaherpesvirus 1 [2]; 58.5 µM in the assay on Human alphaherpesvirus 2; 42.9 µM in the assay with Human alphaherpesvirus 1 [3]; 32.7 µM in the assay with Human alphaherpesvirus 3; greater than 780 µM with Human alphaherpesvirus 1 [4].
`Nc1nc2c(ncn2COC(CO)CO)c(=O)[nH]1` [GANCICLOVIR] yielded an EC50 in [1] of 0.23 µM.

The record behind these values is ChEMBL document CHEMBL1134633, “Synthesis and antiviral activity of novel 5-(1-cyanamido-2-haloethyl) and 5-(1-hydroxy(or methoxy)-2-azidoethyl) analogues of uracil nucleosides” (J Med Chem, 2001).
